# Results taken from ChEMBL document CHEMBL4765226, “Identification of a Human Toll-Like Receptor (TLR) 8-Specific Agonist and a Functional Pan-TLR Inhibitor in 2-Aminoimidazoles” (J Med Chem, 2016).
# The source made the active and inactive calls. No cut-off for these calls is given here.
# Columns and labels:
# [1] = molecular target: T1, Toll-like receptor 8 (Homo sapiens) (UniProt Q9NR97); assay: Agonist activity at TLR8 in human monocytes assessed as induction of NF-kappaB phosphorylation measured after 15 mins in presence of 10% FBS by Alexa fluor 647 dye based flow cytometry analysis; format: cell-based; conditions: Monocyte, filed as agonist, in the assay text read “PE-Cy7 dye” for “Alexa fluor 647 dye”
# T1 sequence (whole entry): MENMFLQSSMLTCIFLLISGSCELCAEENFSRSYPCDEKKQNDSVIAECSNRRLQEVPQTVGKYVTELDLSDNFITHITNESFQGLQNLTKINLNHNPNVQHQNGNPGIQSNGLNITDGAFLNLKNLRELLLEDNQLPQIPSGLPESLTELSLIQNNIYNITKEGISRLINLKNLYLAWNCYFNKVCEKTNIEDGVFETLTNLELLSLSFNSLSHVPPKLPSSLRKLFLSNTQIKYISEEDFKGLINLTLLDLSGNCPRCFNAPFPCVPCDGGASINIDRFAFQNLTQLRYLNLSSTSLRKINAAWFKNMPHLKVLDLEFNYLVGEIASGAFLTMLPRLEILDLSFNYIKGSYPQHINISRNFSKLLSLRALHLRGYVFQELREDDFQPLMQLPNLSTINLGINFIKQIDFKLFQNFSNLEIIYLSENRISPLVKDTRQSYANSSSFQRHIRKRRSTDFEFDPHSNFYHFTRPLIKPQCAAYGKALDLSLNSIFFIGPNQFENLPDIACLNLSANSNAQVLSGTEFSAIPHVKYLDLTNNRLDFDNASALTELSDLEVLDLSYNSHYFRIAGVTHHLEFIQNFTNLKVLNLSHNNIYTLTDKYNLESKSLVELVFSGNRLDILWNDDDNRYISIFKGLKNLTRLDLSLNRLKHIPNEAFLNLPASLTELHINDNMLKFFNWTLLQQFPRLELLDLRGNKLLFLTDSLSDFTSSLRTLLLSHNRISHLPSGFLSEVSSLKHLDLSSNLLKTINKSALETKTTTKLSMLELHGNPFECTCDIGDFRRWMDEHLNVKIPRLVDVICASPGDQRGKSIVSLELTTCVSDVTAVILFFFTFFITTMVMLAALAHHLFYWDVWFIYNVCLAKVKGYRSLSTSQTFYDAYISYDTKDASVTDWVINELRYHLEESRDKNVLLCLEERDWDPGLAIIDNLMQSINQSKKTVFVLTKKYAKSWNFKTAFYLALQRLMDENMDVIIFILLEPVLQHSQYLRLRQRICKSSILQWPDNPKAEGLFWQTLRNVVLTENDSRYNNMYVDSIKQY
# In short: (§1)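 Whole human blood with anticoagulant was added to serial compound dilutions in RPMI with 10% FBS and held at 37 °C for 15 min. Samples were lysed and fixed three times, permeabilized in ice-cold methanol for 30 min, then stained on ice for 60 min with anti-NF-κB p65-PECy7, p38MAPK-PE and ERK1/2-AlexaFluor 647. Flow cytometry acquired 100,000 gated events; monocytes and polymorphonuclear cells were gated.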
# [2] = molecular target: T1, Toll-like receptor 8 (Homo sapiens); assay: Agonist activity at TLR8 in human polymorphonuclear leucocyte cells assessed as induction of NF-kappaB phosphorylation measured after 15 mins in presence of 10% FBS by Alexa fluor 647 dye based flow cytometry analysis; format: tissue-based; conditions: filed as agonist, in the assay text read “PE-Cy7 dye” for “Alexa fluor 647 dye”; in short: as §1
# [3] = molecular target: T1, Toll-like receptor 8 (Homo sapiens); assay: Agonist activity at TLR8 in human PBMC cells assessed as induction of MCP1 production incubated for 16 hrs by immunoassay; format: cell-based; conditions: filed as agonist
# In short: (§2)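 Fresh human PBMCs isolated from venous blood, plated at 10^5 cells in 100 µL per well and stimulated for 16 h with graded concentrations of compound. Supernatants were collected by centrifugation and assayed in duplicate with a multiplexed cytokine/chemokine magnetic bead array.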
# [4] = molecular target: T1, Toll-like receptor 8 (Homo sapiens); assay: Agonist activity at TLR8 in human PBMC cells assessed as induction of IL-6 production incubated for 16 hrs by immunoassay; format: cell-based; conditions: filed as agonist; in short: as §2
# [5] = molecular target: T1, Toll-like receptor 8 (Homo sapiens); assay: Agonist activity at TLR8 in human PBMC cells assessed as induction of IFNgamma production incubated for 16 hrs by immunoassay; format: cell-based; conditions: filed as agonist; in short: as §2
# [6] = molecular target: T1, Toll-like receptor 8 (Homo sapiens); assay: Agonist activity at TLR8 in human PBMC cells assessed as induction of MIP-1alpha production incubated for 16 hrs by immunoassay; format: cell-based; conditions: filed as agonist; in short: as §2
# [7] = molecular target: T1, Toll-like receptor 8 (Homo sapiens); assay: Agonist activity at TLR8 in human PBMC cells assessed as induction of IL-12p40 production incubated for 16 hrs by immunoassay; format: cell-based; conditions: filed as agonist; in short: as §2
# [8] = molecular target: T1, Toll-like receptor 8 (Homo sapiens); assay: Agonist activity at TLR8 in human PBMC cells assessed as induction of TNFalpha production incubated for 16 hrs by immunoassay; format: cell-based; conditions: filed as agonist; in short: as §2
# [9] = molecular target: T1, Toll-like receptor 8 (Homo sapiens); assay: Agonist activity at TLR8 in human PBMC cells assessed as induction of IL-1beta production incubated for 16 hrs by immunoassay; format: cell-based; conditions: filed as agonist; in short: as §2
# [10] = molecular target: T1, Toll-like receptor 8 (Homo sapiens); assay: Agonist activity at TLR8 in human PBMC cells assessed as induction of MIP-1beta production incubated for 16 hrs by immunoassay; format: cell-based; conditions: filed as agonist; in short: as §2
Activity [1],Activity [2],Activity [3],Activity [4],Activity [5],Activity [6],Activity [7],Activity [8],Activity [9],Activity [10],SMILES
Dose-dependent effect,Dose-dependent effect,,,,,,,,,CCCCCc1cc2c(CCCCCN)cccc2nc1N
Dose-dependent effect,Dose-dependent effect,Active,Active,Active,Active,Active,Active,Active,Active,CCCCCn1c(N)nc2c(C)cccc21
Dose-dependent effect,Dose-dependent effect,,,,,,,,,CCCCCc1cc2ccccc2nc1N
